In PubChem BioAssay AID465 (The Scripps Research Institute Molecular Screening Center, 2006):
In all, about 62,000 compounds went through this assay and about 130 (0.21%) were called active.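 The calls were made as follows: active = inhibition above the mean of all tested compounds plus 3 SD (cut at about 40% in these data); inactive = the rest.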 What follows is part of a selection rich in actives, with near analogues and random picks from the rest.

Assay: inhibitors of PMA/ionomycin-induced NF-kB reporter, primary screen, antigen receptor NF-kB inhibitor project, cell-based, HEK-293 luciferase reporter, luminescence (AID 465);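 also: 0% = stimulated DMSO wells and 100% = 10 µM reference inhibitor 5653914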
Details: HEK-293 NF-kB luciferase reporter, at 3 µM, active compounds read high
Method in brief: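 System: NF-kB luciferase reporter HEK-293 cells | Replication: Single test | Control set: DMSO vs reference inhibitor | Evaluation: % inhibition | Schedule: 1 h pretreatment, 16 h stimulation, 37 °C | Probe or stimulus: PMA with ionomycin | Compound dosing: One dose, 3 µM | Detection: Luciferase luminescence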

| SMILES | inhibition |
| --- | --- |
| Cc1ccc(-c2noc(CCC(N)=O)n2)cc1 | 19.8% (inactive) |
| Fc1ccc(Cn2nnnc2C(c2cccs2)N2CCCCCC2)cc1 (stereo not given) | 9.2% (inactive) |
| Cc1ccc(OS(=O)Nc2cccc3nccnc23)cc1 (stereo not given) | 8.8% (inactive) |
| CCOC(=O)N1CCN(S(=O)(=O)c2ccc(C(=O)Nc3ccc(F)cc3F)cc2)CC1 | 17.4% (inactive) |
| COc1ccc(N=Cc2c(O)[nH]c3ccccc23)cc1OC | -16.7% (inactive) |
| CC1CCCN(Cc2nc3c(c(=O)n(C)c(=O)n3C)n2Cc2cccc3ccccc23)C1 (stereo not given) | 30.3% (inactive) |
| COc1ccc(-c2nnn(CC(=O)N(CCO)C(C(=O)NC3CCCC3)c3ccc(F)cc3)n2)cc1 (stereo not given) | 24% (inactive) |
| Cc1cccc2cc(CN(Cc3ccc4c(c3)OCO4)Cc3nnnn3C3CCCC3)c(=O)[nH]c12 | 26.6% (inactive) |
| COc1cccc2c(C)c(C(=O)O)[nH]c12 | 48.7% (active) |
| O=C(OCC(=O)N1CCCC1)c1ccco1 | 9.6% (inactive) |
| Oc1c(C(c2cccs2)N2CCN(c3ccc(F)cc3)CC2)sc2ncnn12 (stereo not given) | -1% (inactive) |
| C=CCNC(=O)c1cc(-c2ccccc2O)on1 | -6.4% (inactive) |
| O=C(c1ccco1)N1CCN(C(=O)c2ccc(COc3ccc(F)cc3)o2)CC1 | 7% (inactive) |
| CCOC(=O)N1CCC(NC(=O)Cn2cc3c(n2)CCCCC3)CC1 | 17.8% (inactive) |
| O=C(NCCCN1CCN(C2CCCCC2)CC1)Nc1ccccc1C(F)(F)F | 7.8% (inactive) |
| NC(=O)C1CC=CCC1C(=O)OCC(Cl)=C(Cl)Cl (stereo not given) | 0.1% (inactive) |
| Cc1nc2c(-c3ccc(F)cc3)c(C)nn2c(C)c1CCC(=O)N1CCN(c2ccccn2)CC1 | 0.2% (inactive) |
| CC(Sc1nncn1C)C(=O)Nc1ccccc1-c1ccccc1 (stereo not given) | 14.4% (inactive) |
| CCCCC(CC)C(=O)Nc1ccc(Cl)cn1 (stereo not given) | -0.6% (inactive) |
| CCN(CC)CCCN1C(=O)C(=O)/C(=C(/O)c2c(C)nc3ccccn23)C1c1ccc(C)o1 (stereo not given) | 13.6% (inactive) |
| Cc1ccsc1C(=O)OCC(=O)c1cc2ccccc2o1 | 3.8% (inactive) |
| Cc1cc(C(=O)OCC(=O)NCc2ccco2)c(C)n1-c1ccccc1 | 41.7% (active) |
| Cc1nnc(Sc2nc3c(c(=O)[nH]c(=O)n3C)n2Cc2ccccc2)s1 | -1.3% (inactive) |
| COc1ccc(-c2nnn(Cc3nc(N)nc(N4CCCCC4)n3)n2)cc1 | 10.9% (inactive) |
| CCC1=C/C(=C\c2ccc3c(c2)OCO3)C(=O)S1 | 21.2% (inactive) |
| Cc1ccn2cc(C(=O)NC3CCN(Cc4ccccc4)CC3)nc2c1 | 6.4% (inactive) |
| COC(=O)c1ccc2c(=O)n(CC3CCCO3)c(=S)[nH]c2c1 (stereo not given) | 12.2% (inactive) |
| O=P(O)(CN1CCCCC1)CN1CCCCC1 | 4.4% (inactive) |

| SMILES | inhibition |
| --- | --- |
| CCn1nnc(NC(=O)c2c(OC)cccc2OC)n1 | 10.1% (inactive) |
| O=C(NC(=O)c1ccc(Cl)c(Cl)c1)OC1CCS(=O)(=O)C1 (stereo not given) | 21.6% (inactive) |
| COc1ccc(CCn2c(=N)c(C(=O)NCc3ccco3)cc3c(=O)n4cccc(C)c4nc32)cc1 | 7.9% (inactive) |
| CCC(C)(C)n1nnnc1C(c1ccccc1OC)N1CCSCC1 (stereo not given) | 9.6% (inactive) |
| N#CC1=C(N)OC2=C(C(=O)CCC2)C1C1CC=CCC1 (stereo not given) | 16.6% (inactive) |
| CC(=O)Nc1cc(C(=O)O)ccc1S(=O)(=O)c1ccc(Cl)cc1 | 15% (inactive) |
| CCCCC(=O)Nc1cc(C)c2c(=O)oc3ccccc3c2n1 | 2.7% (inactive) |
| CCCCCN(C(=O)NC(=O)Nc1ccccc1OC)S(C)(=O)=O | 7.9% (inactive) |
| COc1ccc(C)cc1NC(=O)c1[nH]c(C)c(C(C)=O)c1C | 8.7% (inactive) |
| Nc1ccc(-n2nncc2-c2ccco2)cc1 | 4% (inactive) |
| O=C(Nn1cnc2ccccc2c1=O)c1ccc(F)cc1Cl | -16.4% (inactive) |
| CCN1C(=O)C(C(=O)NC(C)c2ccccc2)C2CC1(C)Oc1ccccc12 (stereo not given) | 14.7% (inactive) |
| CNC(=O)c1nnn(-c2ccccc2)c1C(=O)NC | 14% (inactive) |
| O=C(CN1C(=O)c2ccccc2S1(=O)=O)N1CCc2ccccc21 | 59% (active) |
| CCOc1cc(C(=O)N2CCc3cc(OC)c(OC)cc3C2)ccc1OC(F)F | 31.7% (inactive) |
| C/C(=C\C(=O)c1cccnc1)Nc1ccc(C)c(C)c1 | -5% (inactive) |
| Cc1noc(/C=C/N(C)C)c1S(=O)(=O)N1CCCC(C(=O)NCc2ccco2)C1 (stereo not given) | 5% (inactive) |
| O=C(NC1CCCCC1)C1CCCN(S(=O)(=O)c2cccs2)C1 (stereo not given) | 10.2% (inactive) |
| O=C(CSC1=NCCS1)Nc1nc(-c2ccccc2)cs1 | -2.2% (inactive) |
| Cc1cc(C)cc(OCc2nnc(SCC(=O)OC3CCCCC3)o2)c1 | 17.6% (inactive) |
| COC(=O)Nc1ccc(S(=O)(=O)N(C)CC(F)(F)C(F)F)cc1 | 3.4% (inactive) |
| CCOCCc1c(O)nc(SCC(=O)NCc2ccco2)[nH]c1=O | 2.4% (inactive) |
| CCCCN=C(N)/C(C(=O)OCC)=C(\O)c1ccc(OC)cc1 | 7.4% (inactive) |
| CC(=O)Nc1ccc(NS(=O)(=O)c2cc(C)sc2C)cc1 | 11.3% (inactive) |
| COc1cc(OC)cc(C(=O)Nc2ncc3c(n2)CC(C)(C)CC3=O)c1 | 18.8% (inactive) |
| CCCC(CCC(=O)OC)(C(=O)OCC)c1csc(N)n1 (stereo not given) | 2.1% (inactive) |
| CCCCOc1ccc(-c2ncc(C(=O)OCC)c(N)n2)cc1 | 5.2% (inactive) |
